For experiment [1], the system named is Trypanosoma cruzi. Kind of experiment: Trypanocidal activity against Trypanosoma cruzi Y blood stream trypomastigotes assessed as parasite lysis at 1.25 mM relative to control. It is filed as functional. The essentials: (§1)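 Infected blood with Y-strain bloodstream trypomastigotes was exposed to compound in 1% DMSO plus TCM199 at final 0.31–5.0 mM. Tubes were incubated 24 h at 4C. An aliquot was examined microscopically and parasites counted. Activity was calculated as percent parasite reduction versus negative control (1% DMSO + TCM199). DMSO and gentian violet control tubes were run in parallel.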

Experiment [2] concerns Trypanosoma cruzi. Kind of experiment: Trypanocidal activity against Trypanosoma cruzi Y blood stream trypomastigotes assessed as parasite lysis at 0.63 mM relative to control. It is filed as functional. In a few lines: as §1
For experiment [3], the system named is Trypanosoma cruzi. Kind of experiment: Trypanocidal activity against Trypanosoma cruzi Y blood stream trypomastigotes assessed as parasite lysis at 2.50 mM relative to control. It is filed as functional. The essentials: as §1
Experiment [4] has as its system Trypanosoma cruzi. The experiment is described as follows: Trypanocidal activity against Trypanosoma cruzi Y blood stream trypomastigotes assessed as parasite lysis at 0.31 mM relative to control. It counts as functional. The essentials: as §1
For experiment [5], the system named is Trypanosoma cruzi. Kind of experiment: Trypanocidal activity in Swiss albino mouse inoculated with Trypanosoma cruzi Y blood trypomastigotes assessed as parasitaemia reduction administered after 7th day of inoculation at 250 mg/kg, po after 4 hrs relative to control. It counts as functional. Details: scale not given: the % may be the effect or the level left. In a few lines:
(§2)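 Male Swiss albino mice (18–20 g, 30 days old) were infected ip with 5×10^4 Y-strain blood trypomastigotes. At peak parasitaemia (day 7), a single oral 250 mg/kg dose in DMSO 0.1 mL plus LIT 0.9 mL was given. Circulating parasites were counted microscopically before and 4 and 6 h after dosing. Percent reduction was taken versus pre-treatment count, with three mice per group, mean ± SD, and Split-Plot test.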

Experiment [6] relates to Trypanosoma cruzi. Kind of experiment: Trypanocidal activity against blood stream Trypanosoma cruzi Y trypomastigotes assessed as parasite lysis at 5 mM relative to control. It counts as functional. The essentials:
as §1

The subject of experiment [7] is Trypanosoma cruzi. Kind of experiment: Trypanocidal activity in Swiss albino mouse inoculated with Trypanosoma cruzi Y blood trypomastigotes assessed as parasitaemia reduction administered after 7th day of inoculation at 250 mg/kg, po after 6 hrs relative to control. On the set-up: scale not given: the % may be the effect or the level left. It is filed as functional. The essentials: as §2

Experiment [8] concerns Blood. Kind of experiment: Induction of total haemolysis in Albino mouse blood infected with Trypanosoma cruzi Y at 2.5 mM. It counts as functional, tissue-based. The essentials:
(§3)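 Erythrocyte lysis was scored in the in vitro trypomastigote tubes as partial or total haemolysis. Infected blood (0.2 mL) was mixed with compound in 1% DMSO plus TCM199 at final 0.31, 0.63, 1.25, 2.50 and 5.0 mM. Tubes were incubated 24 h at 4C and examined microscopically.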

The test system of experiment [9] is Blood. The experiment is described as follows: Induction of total haemolysis in Albino mouse blood infected with Trypanosoma cruzi Y at 1.25 mM. It is filed as functional, tissue-based. In a few lines: as §3
The subject of experiment [10] is Blood. Kind of experiment: Induction of total haemolysis in Albino mouse blood infected with Trypanosoma cruzi Y at 5 mM. It is filed as functional, tissue-based. In a few lines:
as §3

Calls of active or inactive are those of the source. No cut-off for these calls is given here.

As for `CN(C)c1ccc(C(=C2C=CC(=[N+](C)C)C=C2)c2ccc(N(C)C)cc2)cc1.[Cl-]` [GENTIAN VIOLET], the Activity with Trypanosoma cruzi [1] is 100%; in the experiment with Trypanosoma cruzi [2] it was 100%; in the experiment with Trypanosoma cruzi [3], 100%; in the experiment with Trypanosoma cruzi [4] it was 67%.
With `C=C1C[C@@]23CCC4[C@@](C)(CCC[C@@]4(C)C(=O)OC)C2CC[C@@H]1C3` (stereo partly specified), the Activity in the experiment on Trypanosoma cruzi [5] came out at 56.5%; in the experiment on Trypanosoma cruzi [1] it was 88%; in the experiment on Trypanosoma cruzi [2] it was 48%; in the experiment on Trypanosoma cruzi [3] it was 100%; in the experiment with Trypanosoma cruzi [4], 45%; in the experiment on Trypanosoma cruzi [6], 100%. For the same molecule, the Activity in the experiment with Trypanosoma cruzi [7] came out at 51.5%.
For the molecule `C=C1C[C@@]23CC[C@H]4[C@@](C)(CCC[C@@]4(C)C(=O)O)[C@@H]2CC[C@@H]1C3` [KAURENOIC ACID], the result in the experiment on Blood [8], in the experiment with Blood [9] and in the experiment with Blood [10] was Active. In addition, the Activity came to 100% in the experiment on Trypanosoma cruzi [1]; 90% in the experiment on Trypanosoma cruzi [2]; 100% in the experiment with Trypanosoma cruzi [3]; 0% in the experiment on Trypanosoma cruzi [4]; 100% with Trypanosoma cruzi [6].
`C=C1C[C@@]23CC[C@@H]4[C@](C)(CO)CCC[C@@]4(C)[C@@H]2CC[C@H]1C3`: the Activity with Trypanosoma cruzi [1] turned out to be 66%; in the experiment on Trypanosoma cruzi [3], 72%; in the experiment with Trypanosoma cruzi [6], 100%.
With `COC(=O)[C@]1(C)CCC[C@@]2(C)C3CC[C@@H]4C[C@@]3(CCC21)C[C@@H]4CO` (stereo partly specified), the Activity in the experiment on Trypanosoma cruzi [2] is reported as 94%; in the experiment on Trypanosoma cruzi [3] it was 100%; with Trypanosoma cruzi [4] it was 45%; in the experiment with Trypanosoma cruzi [6], 100%.
As to `C=C1C[C@@]23CCC4[C@](C)(CO[C@@H]5O[C@@H](CO)[C@H](O)[C@@H](O)[C@@H]5OC(C)=O)CCC[C@@]4(C)C2CC[C@@H]1C3` (stereo partly specified), the Activity with Trypanosoma cruzi [1] was 0%; in the experiment with Trypanosoma cruzi [3] it was 0%; in the experiment with Trypanosoma cruzi [6], 56%.
For the molecule `O=C(Cn1ccnc1[N+](=O)[O-])NCc1ccccc1` [BENZNIDAZOLE], the Activity in the experiment on Trypanosoma cruzi [5] is reported as 91.7%; in the experiment with Trypanosoma cruzi [7], 92.6%.
